Three compounds from ChEMBL document CHEMBL6177920, “Natural product-inspired [3 + 2] cycloaddition-based spirooxindoles as dual anticancer agents: synthesis, characterization, and biological evaluation by in vitro and in silico methods” (RSC Med Chem, 2025) can be followed below.

Activity calls are given as the source filed them. No cut-off for these calls is given here.

As a reminder, the IC50 is the midpoint of a concentration-inhibition curve.

Assay [1] deals with HCT-15. Put plainly: Induction of cell cycle arrest in human HCT-15 cells assessed as decrease in cells at G0/G1 phase at 100 uM. It counts as functional, cell-based. In outline:
(§1)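 HCT 15 cells at 2 × 10^5/2 mL/well treated 48 h with 50, 100 or 200 µM, with DMSO control. Trypsinized, centrifuged 300 × g for 5 min, fixed 30 min in cold 70% ethanol on ice. Treated with RNase A 4 h, then propidium iodide 10 min at room temperature. Flow cytometry gave % sub-G0/G1, G0/G1, S and G2/M.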

The subject of assay [2] is HCT-15. The experiment in a line: Induction of cell cycle arrest in human HCT-15 cells assessed as decrease in cells at S phase at 100 uM. Type of assay: functional, cell-based. A digest of the protocol:
as §1

Assay [3] has as its system MDA-MB-468. The experiment in a line: Antiproliferative activity against human MDA-MB-468 cells assessed as inhibition of cell proliferation incubated for 24 to 72 hrs by SRB assay. Type of assay: functional, cell-based. A digest of the protocol: (§2)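 Cells seeded 1 × 10^4/well in DMEM + 10% FBS, incubated overnight at 37 °C, 5% CO2. Treated with serial dilutions, 62.5–1000 µM for MDA-MB-468 and 62.5–2000 µM for HCT 15, for 24, 48 and 72 h. DMSO 0.5% in the 2x working stock. Sulforhodamine-B read-out, % inhibition = (control − sample)/control × 100. Triplicate experiments, ≥4 replicates per concentration.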
(In SRB staining, fixed cells bind dye roughly in proportion to their protein.)

Assay [4] deals with MDA-MB-468. Put plainly: Induction of apoptosis in human MDA-MB-468 cells assessed as cell death by measuring red signals by acridine orange/EtBr staining based analysis. It counts as functional. The conditions noted are these: read-out: LD50 (the source's name). A digest of the protocol:
(§3)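 Cells seeded 0.3 × 10^6/well and grown about 36 h. Exposed 48 h to 250, 500 and 1000 µM (MDA-MB-468) or 500, 1000 and 2000 µM (HCT 15); 0.5% DMSO control. Trypsinized, stained 5 min with EtBr (100 µM) plus acridine orange (100 µM). Fluorescence microscopy counted green live versus orange dead cells, reported as % dead cells.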

The test system of assay [5] is HCT-15. The experiment in a line: Induction of apoptosis in human HCT-15 cells assessed as cell death by measuring red signals by acridine orange/EtBr staining based analysis. It counts as functional. The settings on record: read-out: LD50 (the source's name). In outline: as §3
For assay [6], the system named is HCT-15. Put plainly: Antiproliferative activity against human HCT-15 cells assessed as inhibition of cell proliferation incubated for 24 to 72 hrs by SRB assay. Type of assay: functional, cell-based. A digest of the protocol: as §2
The test system of assay [7] is HCT-15. Put plainly: Induction of cell cycle arrest in human HCT-15 cells assessed as decrease in cells at G2/M phase at 100 uM. Type of assay: functional, cell-based. In outline:
as §1

The test system of assay [8] is HCT-15. The experiment in a line: Induction of apoptosis in human HCT-15 cells assessed as decrease in caspase 3 activity. Type of assay: functional, cell-based. A digest of the protocol:
(§4)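 Cells seeded 5 × 10^5/2 mL and incubated overnight at 37 °C. Treated 24 h at 37 °C with 62.5–1000 µM (MDA-MB-468) or 62.5–2000 µM (HCT 15), then a further 24 h incubation step. Trypsinized, fixed in cold 70% ethanol 30 min at −20 °C, PBS-washed, stained 30 min in the dark at room temperature with anti-caspase-3/7 antibody. FACS on FL1 gave % caspase-3 cells; mean ± SD of triplicates.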

Assay [9] relates to MDA-MB-468. Put plainly: Induction of apoptosis in human MDA-MB-468 cells assessed as increase in caspase 3 activity. It counts as functional, cell-based. A digest of the protocol: as §4
Assay [10] has as its system HCT-15. Put plainly: Induction of cell cycle arrest in human HCT-15 cells assessed as decrease in cells at sub G0/G1 phase at 100 uM. It counts as functional, cell-based. A digest of the protocol: as §1
In assay [11] the test system is HCT-15. The experiment in a line: Induction of cell cycle arrest in human HCT-15 cells assessed as decrease in cells at G2/M phase at 200 uM. It counts as functional, cell-based. A digest of the protocol:
as §1

Assay [12] has as its system HCT-15. The experiment in a line: Induction of cell cycle arrest in human HCT-15 cells assessed as reduction in S phase at 200 uM. Type of assay: functional, cell-based. A digest of the protocol:
as §1

Assay [13] has as its system HCT-15. Put plainly: Induction of cell cycle arrest in human HCT-15 cells assessed as reduction in G0/G1 phase at 200 uM. It counts as functional, cell-based. A digest of the protocol: as §1
The next assay deals with MCF7. Put plainly: Induction of cell cycle arrest in human MCF7 cells assessed as increase in cells at sub G0/G1 phase at 200 uM incubated for 48 hrs by flow cytometric analysis (reference value: 2.57 %). It counts as functional. In general terms: A flow cytometer gives signals particle by particle.
Assay [14] concerns MDA-MB-468. Put plainly: Induction of cell cycle arrest in human MDA-MB-468 cells assessed as decrease in cells at G0/G1 phase at 100 to 200 uM. It counts as functional, cell-based. The settings on record: dose 100-200 µM. A digest of the protocol:
(§5)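 MDA-MB-468 or HCT 15 cells were seeded at 2 × 10^5 per 2 mL well in 6-well plates and exposed for 48 h to 50, 100 or 200 µM, with DMSO as control. Cells were trypsinized, spun 300×g for 5 min at 25 °C and fixed in cold 70% ethanol (30 min, ice). RNase A (100 µM, 4 h) was added, then PI (stock 50 µM, 10 min, RT). Phase distribution (sub-G0/G1, G0/G1, S, G2/M) was read by flow cytometry.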

Assay [15] relates to MDA-MB-468. Put plainly: Induction of cell cycle arrest in human MDA-MB-468 cells assessed as decrease in cells at S phase at 50 to 200 uM. It counts as functional, cell-based. The settings on record: dose 50-200 µM. In outline: as §5
Assay [16] relates to HCT-15. Put plainly: Induction of cell cycle arrest in human HCT-15 cells assessed as decrease in cells at G0/G1 phase at 50 to 200 uM. It counts as functional, cell-based. The settings on record: dose 50-200 µM. In outline: as §5
The subject of assay [17] is MDA-MB-468. The experiment in a line: Induction of apoptosis in human MDA-MB-468 cells assessed as increase in caspase 3 activity at 62.5 to 1000 uM. Type of assay: functional, cell-based. The settings on record: dose 62.5-1000 µM. A digest of the protocol:
(§6)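 Cells were plated at 5 × 10^5 per 2 mL in 6-well plates and held overnight at 37 °C in CO2. They were then treated for 24 h at 37 °C, with MDA-MB-468 at 62.5–1000 µM and HCT 15 at 62.5–2000 µM. Cells were trypsinized, fixed 30 min at −20 °C in cold 70% ethanol, PBS-washed and labelled with anti-caspase-3/7 antibody (30 min, dark, RT). Flow cytometry (FL1) gave % caspase-3-expressing cells, triplicate, mean ± SD.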

In assay [18] the test system is MDA-MB-468. Put plainly: Induction of cell cycle arrest in human MDA-MB-468 cells assessed as increase in cells at G0/G1 phase at 50 uM. It counts as functional, cell-based. In outline:
as §5

In assay [19] the test system is MDA-MB-468. The experiment in a line: Induction of cell cycle arrest in human MDA-MB-468 cells assessed as decrease in cells at G2/M phase at 50 to 200 uM. Type of assay: functional, cell-based. The settings on record: dose 50-200 µM. In outline:
as §5

For assay [20], the system named is HCT-15. Put plainly: Induction of apoptosis in human HCT-15 cells assessed as decrease in caspase 3 activity at 2000 uM. Type of assay: functional, cell-based. In outline: as §6
For assay [21], the system named is HCT-15. The experiment in a line: Induction of cell cycle arrest in human HCT-15 cells assessed as decrease in cells at S phase at 50 to 200 uM. It counts as functional, cell-based. The settings on record: dose 50-200 µM. A digest of the protocol: as §5
Assay [22] concerns MDA-MB-468. The experiment in a line: Induction of cell cycle arrest in human MDA-MB-468 cells assessed as increase in cells at sub G0/G1 phase at 200 uM (reference value: 1.78 %). It counts as functional. A digest of the protocol: as §5
In assay [23] the test system is HCT-15. The experiment in a line: Induction of cell cycle arrest in human HCT-15 cells assessed as accumulation of cells at G2/M phase at 200 uM (reference value: 12.25 %). It counts as functional. The conditions noted are these: time 48 hrs.

Take `O=c1[nH]cc(F)c(=O)[nH]1` [FLUOROURACIL]: the result in the assay on HCT-15 [1], in the assay on HCT-15 [2] and with HCT-15 [7] was Active. For the same compound, the IC50 with MDA-MB-468 [3] amounted to 551 µM; in the assay with HCT-15 [6], 579 µM; with HCT-15 [8] it was 426 µM; with MDA-MB-468 [9] it was 495 µM. Moreover, the results for the CC50 with MDA-MB-468 [4] and with HCT-15 [5] were 495 µM and 426 µM, respectively. The outcome with HCT-15 [10] was inactive.
Take `C=C1CC[C@H](O)C/C1=C/C=C1\CCC[C@]2(C)[C@@H]([C@H](C)CCCC(C)C)CC[C@@H]12` [CHOLECALCIFEROL]: the outcome with HCT-15 [11], with HCT-15 [12] and in the assay with HCT-15 [13] was Active. Also, the Activity with MCF7 worked out at 46.66%.
For `CCOc1ccc([C@@H]2C3CSCN3[C@]3(C(=O)Nc4ccccc43)[C@H]2C(=O)c2ccc(C)cc2)cc1OC` (stereo not given in full), the result in the assay on MDA-MB-468 [14], in the assay with MDA-MB-468 [15], in the assay on HCT-15 [16], in the assay with MDA-MB-468 [17], with MDA-MB-468 [19] and in the assay on HCT-15 [21] was Active. Besides, the IC50 in the assay on MDA-MB-468 [3] came out at 361 µM; in the assay on HCT-15 [6], 274 µM; with HCT-15 [8], 365 µM; in the assay with MDA-MB-468 [9], 407 µM. Besides, the figures for the CC50 in the assay with MDA-MB-468 [4] and with HCT-15 [5] were 281 µM and 312 µM, respectively. Further, the result in the assay on MDA-MB-468 [18] and in the assay on HCT-15 [20] was inactive. The values for the Activity with MDA-MB-468 [22] and in the assay with HCT-15 [23] were 44.5% and 43.5%, respectively.
